Screens from PubChem BioAssay.
In the library only some 3.9% were active in any assay of this set; here they are far more common.
XBP1 UPR activ: adaptive UPR (XBP1) activation; CHO-XBP1 luciferase reporter, IRE1-XBP1 UPR activation, luminescence; percent of tunicamycin response, DMSO as zero; activation, % at 20 µM; 330,000 compounds, 0.33% hits; AID 463104;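 active means versus positive control, 20 µM dose yields 30% or more activation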;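 further: 100% = tunicamycin at 10 µg/mL and 0% = DMSO only wells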
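Signal: luciferase luminescence; Assay system: CHO-XBP1 luciferase reporter cells; Amount: one thousand reporter cells per well; Dosing: 20 µM single concentration, DMSO 1%; Benchmarks: high control tunicamycin 10 µg/mL final, low control DMSO vehicle only; Schedule: 6 h compound exposure at 37 °C, 5% CO2; Evaluation: percent activation relative to tunicamycin reference.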
tim10-1 inh: inhibits growth of tim10-1 mutant yeast; S. cerevisiae tim10-1 ts strain growth, BacTiter-Glo, 24 h; inhibition, % at 20 µM; 330,000 compounds, 2.2% hits;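 active means inhibition of at least 40%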;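 further: mutant grown at 25 °C; 0% = DMSO wells with yeast and 100% = wells holding no yeast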
tim23-1 inh: tim23-1 yeast growth inhibition; S. cerevisiae tim23-1 growth, BacTiter-Glo luminescence, 24 h; inhibition, % at 20 µM; 330,000 compounds, 1.3% hits; AID 463212;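 active means growth inhibition of the mutant yeast at or above 50%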;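 further: temperature-sensitive mutant grown at 25 °C; plate controls were DMSO-treated mutant yeast for no effect and medium wells lacking yeast for full effect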
UPR CHOP act: activators of apoptotic arm of unfolded protein response (CHOP) | CHO-CHOP luciferase reporter, UPR activation, luminescence; percent of tunicamycin response over DMSO baseline | activation, % at 10 µM | 330,000 compounds, 0.34% hits | AID 449763;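 active means at 10 µM dose, activation of 40% or more, normalized to positive control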;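 further: 100% = tunicamycin at 10 µg/mL and 0% = DMSO alone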
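measured by = luciferase luminescence | assay system = CHO-CHOP cells, stable luciferase reporter of PERK-eIF2a-CHOP signalling | amount = 500 reporter cells seeded per well | timing = 6 h compound exposure at 37 °C after overnight seeding | controls = positive tunicamycin 10 µg/mL, negative DMSO alone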
TIM10 inh: growth inhibitors of TIM10 yeast strain; S. cerevisiae TIM10 strain growth, BacTiter-Glo luminescence, 24 h; inhibition, % at 10 µM; 330,000 compounds, 1.4% hits; AID 463195;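 active means inhibition of 40% or more at the single tested concentration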;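 further: wild-type TIM10 isogenic control strain grown at permissive 25 °C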
tim10-1 conf: tim10-1 yeast growth inhibition, confirmed. shares compounds with tim10-1 inh. inhibition, % at 20 µM. 7,400 compounds, 56% hits. S. cerevisiae tim10-1 ts strain growth, BacTiter-Glo, 24 h;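 active means inhibition of yeast growth at or above a set limit in either of two repeat tests at 20 µM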;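 further: tim10-1 mutant grown at permissive 25 °C to find synthetic lethal compounds; 0% = DMSO yeast wells and 100% = medium wells without yeast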
* = called active by the depositor; / = no result given; ! = not confirmed by another sample.

SMILES | XBP1 UPR activ | tim10-1 inh | tim23-1 inh | UPR CHOP act | TIM10 inh | tim10-1 conf
Cc1ccc(CNC(=O)Cc2csc(Nc3nc(=S)[nH]c4ccccc34)n2)cc1 | 0 | 40 | 4 | 2 | 4 | 26
CN(C)CCCn1c2c(c(SCC(=O)Nc3nccs3)nc1=O)CCC2 | -1 | -8 | -1 | 1 | -7 | /
CC(CCc1ccccc1)NC(=O)COC(=O)c1ccc(S(C)(=O)=O)c([N+](=O)[O-])c1 (configuration not stated) | -7 | 46* | 18 | 12 | 4 | 14
CC12CCC(C(=O)NC(c3ccccc3)c3ccccc3)(OC1=O)C2(C)C (configuration not stated) | 1 | 42* | 39 | -2 | 21 | 29
O=C(COC(=O)c1cccs1)NCc1ccccc1 | -3 | 7 | 4 | -1 | 6 | /
Cc1ccc(C(=O)OCN2C(=O)c3ccccc3C2=O)cc1S(=O)(=O)N1CCOCC1 | -1 | 12 | 16 | 1 | 2 | /
C=C1/C(=C\C=C2/CCC[C@]3(C)[C@@H]([C@H](C)/C=C/[C@@H](O)C4CC4)CC[C@@H]23)C[C@@H](O)C[C@@H]1O | -5 | 44* | 41 | 0 | 10 | 26
Fc1ccccc1CSc1nnc(-c2cnccn2)n1Cc1ccco1 | -3 | 22 | 27 | 2 | 28 | /
CCOc1ccccc1N/C(=C(/C(Cl)=C(Cl)Cl)[N+](=O)[O-])n1cncn1 | 1 | 15 | 19 | 1 | 17 | /
COc1ccc(-n2ccnc2CN2CCCC(CO)(Cc3cccc(OC)c3)C2)cc1 (configuration not stated) | -2 | 41* | 18 | 0 | 20 | 22
Cc1ccc(S(=O)(=O)N/N=C/c2cc(Br)ccc2O)cc1 | 0 | 23 | 36 | 0 | 9 | /
CCOC(=O)c1sc(-c2ccc(OC)cc2)cc1N | 9 | 10 | 25 | 9 | 20 | /
N/C(=N\OC(=O)CC(c1ccccc1)c1ccccc1)c1cccnc1 | -3 | 47* | 35 | -1 | 37 | 61*
COCC(=O)Nc1cc(Cl)ccc1C | -2 | 6 | 1 | -2 | 0 | /
Cc1sc2nc(SCc3nc4ccccc4[nH]3)n(Cc3ccco3)c(=O)c2c1C | 6 | 52* | 46 | 0 | 29 | 35*
S=C(NCC1CC1)N/N=C/c1ccccc1Cl | -1 | 18 | 15 | -1 | 6 | /
Cc1cc(C(=O)COC(=O)c2nccnc2N)c(C)n1C | -6 | 4 | -6 | -1 | 3 | /
CC(=O)Nc1ccc(C2=CC(=O)C[C@H](c3ccc4c(c3)OCO4)C2)cc1 | 0 | 21 | 38 | 1 | 10 | /
CC1CCCC(NC(=S)NC(=O)c2ccco2)C1C (configuration not stated) | 0 | 16 | 46 | -1 | 28 | /
N#C/C(=C\c1cccc(O)c1)c1nc2ccccc2o1 | 5 | 23 | 45 | 4 | 40 | /
Nc1ccc2nc(-c3ccccc3)sc2c1 | -4 | 23 | 41 | -5 | 24 | /
CCCn1nc(NC(=O)c2cccs2)c2cc3cc(C)ccc3nc21 | 1 | 41* | 43 | 1 | 15 | 31*
CC(C)(C)c1cc(N2CCOCC2)n2ncc(-c3ccc(Cl)cc3)c2n1 | -2 | 9 | 23 | 3 | 3 | /
COc1ccc(C(=S)N2CCN(S(=O)(=O)c3ccccc3)CC2)cc1 | -7 | 46* | 42 | 0 | 15 | 25
CCOC(=O)C1=C(CC)Nc2ccccc2N=C1NC(=O)c1oc2ccccc2c1C | 1 | 43* | 29 | 6 | 27 | -8
SMILES | XBP1 UPR activ | tim10-1 inh | tim23-1 inh | UPR CHOP act | TIM10 inh | tim10-1 conf
C=CCSc1n[nH]c(-c2cccs2)n1 | -1 | 24 | 19 | 1 | -3 | /
CN(c1ccccc1C(=O)NCc1ccccc1Cl)S(=O)(=O)c1ccccc1 | -6 | 13 | 23 | 0 | -13 | /
CCOC(=O)c1ccc(NC(=O)c2c(NC(=O)CCC(=O)O)sc3c2CCCCC3)cc1 | -1 | 40* | 26 | 0 | 28 | 31*
Cc1ccc(NC(=O)CNC(=O)Cc2cccc3ccccc23)c(O)c1 | 0 | -14 | -13 | 1 | -5 | /
O=C(CCc1ccccc1)N=C1SC2CS(=O)(=O)CC2N1Cc1ccc(F)cc1 (configuration not stated) | -4 | -12 | -11 | 0 | -17 | /
C(=N\Nc1nc2ccccc2[nH]1)/c1c[nH]c2ccccc12 | 1 | -5 | -33 | 8 | -8 | /
O=[N+]([O-])c1ccccc1/C=C/C=N/n1c(-c2ccccc2)n[nH]c1=S | 1 | 42* | 29 | 0 | 36 | 36*
Cc1cccc(C)c1NC(=O)CN(C)CC(=O)c1c(N)n(Cc2ccccc2)c(=O)n(C)c1=O | -2 | 2 | -7 | -2 | 4 | /
Cn1nc(C(F)(F)F)c(C(=O)Nc2ccc(F)cc2F)c1Sc1cccc(Cl)c1 | -2 | 44* | 27 | -1 | 17 | 34*
O=C(COc1ccccc1)Nc1ccc(S(=O)(=O)N2CCCC2)cc1 | -4 | 41* | 27 | -1 | 28 | 31
Cc1cccc(C(=O)OC(C)C(=O)N2CCN(Cc3ccccc3)CC2)c1 (configuration not stated) | 0 | 10 | 19 | 1 | 6 | /
Clc1ccccc1CSc1cc2c(nn1)-c1ccccc1CC2 | 15 | 24 | 17 | 4 | 15 | /
CCOC(=O)C1CCCN(C2=NC(=O)/C(=C/c3ccc(OC)cc3)S2)C1 (configuration not stated) | -4 | 47* | 33 | 2 | 20 | 31*
COc1ccccc1CNC(=O)COC(=O)C1CCN(c2ccc(C(F)(F)F)cn2)CC1 | -1 | 21 | 9 | 2 | 7 | /
O=C(NCCc1c[nH]c2ccccc12)c1ccccc1 | -1 | -18 | 4 | 7 | -1 | /
COc1ccc(N2CCN(c3cc(C)nc4ccc(OC)cc34)CC2)cc1 | -3 | 43* | 25 | -1 | 13 | 8
O=C(COc1cc2oc(=O)cc(-c3ccccc3)c2cc1Cl)NCc1ccccn1 | 1 | 42* | -10 | 0 | -24 | -58
S=C(Nc1cccnc1)NC1CCCCCCC1 | 1 | 50* | 33 | 2 | 32 | 45*
Cc1ccc(-c2noc(CN(C(=O)c3ccc4c(c3)OCO4)C(C)C)n2)cc1 | 0 | 15 | 16 | -2 | 27 | /
O=c1[nH]c2ccc(Cl)cc2c(-c2ccccc2)c1SC(=S)N1CCOCC1 | -1 | 24 | 14 | -2 | 17 | /
